This is an account of results in ChEMBL document CHEMBL1275590, “Novel arylimidamides for treatment of visceral leishmaniasis” (Antimicrob Agents Chemother, 2010).

Data set [1] concerns Mus musculus. Put plainly: AUC (0 to infinity) in Swiss Webster mouse at 66 mg/kg, po by HPLC-MS/MS analysis. The format is ADME, organism-based, Plasma. The note with it: in vivo. Set-up: time infinity, dose 66 mg/kg, route oral. Summed up: (§1)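 Male Swiss Webster mice, n = 3 per time point. For i.v., the compound was dissolved in sterile water, diluted 1:1 with 2× saline, and given as a tail-vein bolus over ~10–20 s. For p.o., it was given by gavage in sterile water. Dose volume was 5 ml/kg. Terminal plasma was taken from 5 min to 72 h and measured by HPLC-MS/MS (calibration 2.5–10,000 nM). Parameters came from noncompartmental analysis.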

The subject of data set [2] is Mus musculus. The experiment in a line: Toxicity in BALB/c mouse assessed as occurrence of tremor at 30 mg/kg, iv. The format is organism-based. Also on record: dose 30 mg/kg, route intravenous. To be noted: in vivo. Summed up:
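Single-dose escalation: female BALB/c mice (n = 1 per dose level) given one i.v. dose in sterile water (10 ml/kg), 5–50 mg/kg, observed for 2 days.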

Data set [3] in a line: Clearance in Swiss Webster mouse at 5 mg/kg, iv by HPLC-MS/MS analysis. The format is ADME, organism-based. Also on record: dose 5 mg/kg, route intravenous. To be noted: in vivo. Summed up: as §1
A short description of data set [4]: AUC (0 to infinity) in Swiss Webster mouse at 5 mg/kg, iv by HPLC-MS/MS analysis. The format is ADME, organism-based. Set-up: time infinity, dose 5 mg/kg, route intravenous. The note with it: plasma. The gist of the method: as §1
The subject of data set [5] is Mus musculus. Put plainly: Volume of distribution in Swiss Webster mouse at 70 mg/kg, po by HPLC-MS/MS analysis. The format is ADME, organism-based. Set-up: dose 70 mg/kg, route oral. To be noted: in vivo. The gist of the method: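 Male Swiss Webster mice (n = 3 per time point) got a single oral gavage dose in sterile water, 5 ml/kg. The 5 mM formulation was a clear solution; the 20 and 40 mM formulations were gelatinous. Terminal blood was collected from 5 min to 72 h postdose, and plasma was analysed by HPLC-MS/MS. Volume of distribution came from noncompartmental analysis.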

For data set [6], the system named is Leishmania donovani. Put plainly: Antileishmanial activity against Leishmania donovani WR378 infected in golden Syrian hamster assessed as reduction in spleen parasitemia at 50 mg/kg/day, po administered for five days. The format is functional. To be noted: 120 h. Summed up: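 11-day golden hamster VL model adapted from an 8-day method, using L. donovani WR378 metacyclic promastigotes. Dosing was oral, once daily for 5 days. Animals were euthanized on day 11 post-infection. Liver, spleen and femoral bone marrow (flushed with Schneider's medium) were harvested.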

Broadly, the AUC is the area under the concentration-time curve, a measure of exposure. Read a high AUC as high exposure. In general, clearance refers to a measure of how efficiently the substance is removed, as volume per time. In general, AUC(0-inf) refers to the area under the concentration-time curve extrapolated to infinity. One may read the inhibition in vivo as the change of the read-out against control, counted positive when it falls.

On to `CCOc1cc(NC(=N)c2ccccn2)ccc1-c1ccc(-c2ccc(NC(=N)c3ccccn3)cc2OCC)o1`, for which the AUC in data set [1] was found to be 5.6 µM·h. Moreover, the Activity result in data set [2] was “Toxic”.
The compound `CC(C)Oc1cc(NC(=N)c2ccccn2)ccc1-c1ccc(-c2ccc(NC(=N)c3ccccn3)cc2OC(C)C)o1` registered a clearance in data set [3] of 13.1 mL/min/kg. In data set [4], the AUC(0-inf) came out at 9.53 µM·h. This compound had a Vd in data set [5] of 54 L/kg. Moreover, the inhibition in vivo at 50 mg/kg/day in data set [6] is 74%.
